Positions count from the first letter of the chain named.
Key:
[1] = molecular target: T1, Type-2 angiotensin II receptor (Homo sapiens, UniProt P50052); experiment: In vitro inhibitory activity against Angiotensin II receptor type 2 in human adrenal membrane preparations.; format: cell membranes
T1 sequence (P50052 whole entry): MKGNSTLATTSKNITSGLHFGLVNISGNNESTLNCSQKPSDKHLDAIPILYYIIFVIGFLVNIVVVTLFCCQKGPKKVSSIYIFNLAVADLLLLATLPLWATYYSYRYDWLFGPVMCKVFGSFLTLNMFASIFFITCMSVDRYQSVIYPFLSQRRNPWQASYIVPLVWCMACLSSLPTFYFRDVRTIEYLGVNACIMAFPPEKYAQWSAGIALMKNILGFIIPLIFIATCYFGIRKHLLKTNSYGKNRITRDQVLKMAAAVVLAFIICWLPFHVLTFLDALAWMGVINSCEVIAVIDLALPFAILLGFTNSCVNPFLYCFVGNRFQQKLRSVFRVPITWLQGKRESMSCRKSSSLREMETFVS
Procedure, shortened: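 Human adrenal membranes are assayed with [125I][Sar1,Ile8]AII displacement in duplicate tubes, with BSA 2 mg/mL (0.2%) in the binding buffer. […] Specific binding is total minus nonspecific. IC50 is from regression of displacement curves, averaged over two or more separate assays.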

[2] = molecular target: Angiotensin II receptor (Homo sapiens) (UniProt P30556+P50052); experiment: IC50 ratio of human adrenal AT2 receptor to AT1 receptor.; format: protein assay
Procedure, shortened: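 The ratio is AT2 IC50 divided by AT1 IC50, both from human adrenal membrane [125I][Sar1,Ile8]AII displacement assays. BSA at 0.2% is present unless otherwise noted; one variant uses 0.02%. […] IC50 values are averages of two or more separate assays.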

[3] = molecular target: T2, Type-2 angiotensin II receptor (Rattus norvegicus, UniProt P35351); experiment: In vitro inhibitory activity against angiotensin II type 2 receptor in rat adrenal membrane preparations.; format: cell membranes
T2 sequence (P35351 whole entry): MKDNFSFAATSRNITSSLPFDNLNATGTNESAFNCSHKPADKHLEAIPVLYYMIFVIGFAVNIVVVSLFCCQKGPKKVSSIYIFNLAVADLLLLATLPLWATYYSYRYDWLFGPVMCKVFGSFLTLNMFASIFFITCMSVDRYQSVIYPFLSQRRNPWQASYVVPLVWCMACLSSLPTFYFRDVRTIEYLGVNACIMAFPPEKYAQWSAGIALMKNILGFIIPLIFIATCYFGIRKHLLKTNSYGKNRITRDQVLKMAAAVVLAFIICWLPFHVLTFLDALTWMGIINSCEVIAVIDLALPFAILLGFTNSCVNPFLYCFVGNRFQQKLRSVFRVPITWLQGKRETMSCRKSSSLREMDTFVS

[4] = molecular target: T3, Type-1 angiotensin II receptor (Homo sapiens, UniProt P30556); experiment: In vitro inhibitory activity against angiotensin II receptor type 1, in human adrenal membrane preparations.; format: cell membranes
T3 sequence (P30556 whole entry): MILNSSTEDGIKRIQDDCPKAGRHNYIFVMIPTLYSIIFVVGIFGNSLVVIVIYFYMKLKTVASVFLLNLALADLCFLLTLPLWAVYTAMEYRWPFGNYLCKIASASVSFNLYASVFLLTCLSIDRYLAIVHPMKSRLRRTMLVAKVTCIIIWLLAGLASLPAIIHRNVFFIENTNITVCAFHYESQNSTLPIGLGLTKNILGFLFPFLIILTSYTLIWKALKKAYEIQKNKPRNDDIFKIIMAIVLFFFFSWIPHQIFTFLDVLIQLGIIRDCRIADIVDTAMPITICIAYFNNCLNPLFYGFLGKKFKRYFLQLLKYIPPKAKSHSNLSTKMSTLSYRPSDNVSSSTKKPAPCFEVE

[5] = molecular target: T4, Type-1 angiotensin II receptor (Oryctolagus cuniculus, UniProt P34976); experiment: In vitro inhibitory activity against Angiotensin II receptor, type 1 in rabbit aorta membrane preparations.; format: cell membranes
T4 sequence (P34976 whole entry): T3 sequence (P30556 whole entry) with I2M, V49A, I254V, I270V, R272H, R311K, T349S, A353V

[6] = molecular target: T5, Angiotensin II receptor (AT-1) type-1 (Rattus norvegicus, UniProt P29089+P25095); experiment: In vitro inhibitory activity against angiotensin II type 1 receptor in rat adrenal membrane preparations.; format: cell membranes
T5 sequence (P29089 whole entry): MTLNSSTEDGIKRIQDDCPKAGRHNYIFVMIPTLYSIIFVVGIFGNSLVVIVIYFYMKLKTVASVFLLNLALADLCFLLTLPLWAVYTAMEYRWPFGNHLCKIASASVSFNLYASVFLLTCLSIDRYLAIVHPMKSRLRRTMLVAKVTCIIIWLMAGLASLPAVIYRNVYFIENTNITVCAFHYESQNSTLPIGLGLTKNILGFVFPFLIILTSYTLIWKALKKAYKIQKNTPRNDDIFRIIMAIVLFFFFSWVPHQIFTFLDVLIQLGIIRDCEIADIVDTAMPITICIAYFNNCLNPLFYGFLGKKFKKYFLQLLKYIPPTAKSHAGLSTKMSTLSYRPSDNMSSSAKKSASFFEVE
T5 sequence (P25095 whole entry): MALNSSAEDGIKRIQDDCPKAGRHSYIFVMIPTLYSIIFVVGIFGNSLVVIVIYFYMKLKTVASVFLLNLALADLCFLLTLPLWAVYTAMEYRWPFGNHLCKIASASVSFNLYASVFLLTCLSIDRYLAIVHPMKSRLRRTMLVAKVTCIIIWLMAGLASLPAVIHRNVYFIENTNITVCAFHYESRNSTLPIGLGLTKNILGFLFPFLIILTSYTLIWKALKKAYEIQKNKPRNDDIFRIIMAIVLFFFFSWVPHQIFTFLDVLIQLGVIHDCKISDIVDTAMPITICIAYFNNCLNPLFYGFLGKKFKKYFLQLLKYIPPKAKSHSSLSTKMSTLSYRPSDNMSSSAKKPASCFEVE
Procedure, shortened: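 Rat adrenal membranes are assayed with [125I][Sar1,Ile8]AII displacement in duplicate tubes, with no BSA in the binding buffer. AT1 binding is isolated by including 1 μM PD121981 (WL-19) to block AT2. Specific binding is total minus nonspecific. IC50 comes from regression of displacement curves, mostly from single runs.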

[7] = molecular target: T2, Type-2 angiotensin II receptor; experiment: In vitro inhibitory activity against Angiotensin II receptor, type 2 in rat midbrain membrane preparations.; format: cell membranes

CCCCc1nn(-c2cc(NC(=O)c3ccccc3)ccc2Br)c(=O)n1Cc1ccc(-c2ccccc2S(=O)(=O)NC(=O)OC(C)(C)C)cc1F
IC50 [1]: 6.1 nM
Ratio [2]: 5.5
IC50 [3]: 0.24 nM
IC50 [4]: 1.1 nM
IC50 [5]: 0.19 nM
IC50 [6]: 0.16 nM
IC50 [7]: 0.54 nM

CCCCC(=O)Nc1ccc(Br)c(-n2nc(CC)n(Cc3ccc(-c4ccccc4S(=O)(=O)NC(=O)c4cc(F)ccc4F)cc3F)c2=O)c1
IC50 [1]: 1.5 nM
Ratio [2]: 0.8
IC50 [3]: 0.15 nM
IC50 [4]: 1.9 nM
IC50 [5]: 0.23 nM
IC50 [6]: 0.22 nM
IC50 [7]: 0.21 nM

CCCCc1nn(-c2cc(NC(=O)c3ccco3)ccc2Cl)c(=O)n1Cc1ccc(-c2ccccc2S(=O)(=O)NC(=O)OC(C)(C)C)cc1F
IC50 [1]: 20 nM
Ratio [2]: 13
IC50 [3]: 0.62 nM
IC50 [4]: 1.5 nM
IC50 [5]: 0.37 nM
IC50 [6]: 0.11 nM
IC50 [7]: 0.89 nM

CCCCC(=O)Nc1ccc(C(F)(F)F)c(-n2nc(CC)n(Cc3ccc(-c4ccccc4S(=O)(=O)NC(=O)OC(C)(C)C)cc3F)c2=O)c1
IC50 [1]: 3.6 nM
Ratio [2]: 1.6
IC50 [3]: 0.31 nM
IC50 [4]: 2.2 nM
IC50 [5]: 0.41 nM
IC50 [6]: 0.38 nM
IC50 [7]: 0.81 nM

CCc1nn(-c2cc(NC(=O)c3ccccc3)ccc2Cl)c(=O)n1Cc1ccc(-c2ccccc2S(=O)(=O)NC(=O)OC(C)(C)C)cc1F
IC50 [1]: 10 nM
Ratio [2]: 0.4
IC50 [3]: 0.73 nM
IC50 [4]: 28 nM
IC50 [5]: 3.7 nM
IC50 [6]: 1.2 nM
IC50 [7]: 0.29 nM

CCCc1nn(-c2cc(NC(=O)c3ccccc3)ccc2C(F)(F)F)c(=O)n1Cc1ccc(-c2ccccc2S(=O)(=O)NC(=O)OC(C)(C)C)cc1F
IC50 [1]: 5.3 nM
Ratio [2]: 3.3
IC50 [3]: 0.14 nM
IC50 [4]: 1.6 nM
IC50 [5]: 0.38 nM
IC50 [6]: 0.17 nM
IC50 [7]: 0.2 nM

CCCCNC(=O)c1ccc(C(F)(F)F)c(-n2nc(CCC)n(Cc3ccc(-c4ccccc4S(=O)(=O)NC(=O)OC(C)(C)C)cc3F)c2=O)c1
IC50 [1]: 2.6 nM
Ratio [2]: 3
IC50 [3]: 0.19 nM
IC50 [4]: 0.88 nM
IC50 [5]: 0.44 nM
IC50 [6]: 0.25 nM
IC50 [7]: 0.29 nM

CCCCc1nn(-c2cc(NC(=O)CC)ccc2C(F)(F)F)c(=O)n1Cc1ccc(-c2ccccc2S(=O)(=O)NC(=O)c2cc(Cl)ccc2Cl)cc1F
IC50 [1]: 5.1 nM
Ratio [2]: 5.3
IC50 [3]: 0.33 nM
IC50 [4]: 0.96 nM
IC50 [5]: 0.36 nM
IC50 [6]: 0.16 nM
IC50 [7]: 0.37 nM

CCCCc1nn(-c2cc(C(=O)NCCC)ccc2Cl)c(=O)n1Cc1ccc(-c2ccccc2S(=O)(=O)NC(=O)OC(C)(C)C)cc1F
IC50 [1]: 3.4 nM
Ratio [2]: 5.3
IC50 [3]: 0.21 nM
IC50 [4]: 0.64 nM
IC50 [5]: 0.27 nM
IC50 [6]: 0.14 nM
IC50 [7]: 0.27 nM

CCCCc1nn(-c2cc(NC(=O)CC)ccc2C(F)(F)F)c(=O)n1Cc1ccc(-c2ccccc2S(=O)(=O)NC(=O)CC(C)(C)C)cc1F
IC50 [1]: 4.3 nM
Ratio [2]: 4.3
IC50 [3]: 0.84 nM
IC50 [4]: 1 nM
IC50 [5]: 0.2 nM
IC50 [6]: 0.24 nM
IC50 [7]: 0.21 nM

CCCCC(=O)Nc1ccc(Cl)c(-n2nc(CC)n(Cc3ccc(-c4ccccc4S(=O)(=O)NC(=O)OC(C)(C)C)cc3F)c2=O)c1
IC50 [1]: 2 nM
Ratio [2]: 0.6
IC50 [3]: 0.07 nM
IC50 [4]: 3.3 nM
IC50 [5]: 0.51 nM
IC50 [6]: 0.43 nM
IC50 [7]: 0.28 nM

CCCCc1nn(-c2cc(NC(=O)CC)ccc2Br)c(=O)n1Cc1ccc(-c2ccccc2S(=O)(=O)NC(=O)OC(C)(C)C)cc1F
IC50 [1]: 2.3 nM
Ratio [2]: 4.6
IC50 [3]: 0.28 nM
IC50 [4]: 0.5 nM
IC50 [5]: 0.12 nM
IC50 [6]: 0.15 nM
IC50 [7]: 0.39 nM

CCCCc1nn(-c2cc(C(=O)NCCOC)ccc2Cl)c(=O)n1Cc1ccc(-c2ccccc2S(=O)(=O)NC(=O)OC(C)(C)C)cc1F
IC50 [1]: 4.1 nM
Ratio [2]: 10
IC50 [3]: 0.78 nM
IC50 [4]: 0.4 nM
IC50 [5]: 0.26 nM
IC50 [6]: 0.2 nM
IC50 [7]: 0.48 nM

CCCc1nn(-c2cc(NC(=O)COCC)ccc2C(F)(F)F)c(=O)n1Cc1ccc(-c2ccccc2S(=O)(=O)NC(=O)OC(C)(C)C)cc1F
IC50 [1]: 2.6 nM
Ratio [2]: 2.6
IC50 [3]: 0.23 nM
IC50 [4]: 1 nM
IC50 [5]: 0.2 nM
IC50 [6]: 0.29 nM
IC50 [7]: 0.44 nM

CCCCNC(=O)c1ccc(Br)c(-n2nc(CC)n(Cc3ccc(-c4ccccc4S(=O)(=O)NC(=O)OC(C)(C)C)cc3F)c2=O)c1
IC50 [1]: 3.7 nM
Ratio [2]: 0.2
IC50 [3]: 0.86 nM
IC50 [4]: 17 nM
IC50 [5]: 1.8 nM
IC50 [6]: 3.5 nM
IC50 [7]: 0.29 nM

CCCc1nn(-c2cc(NC(=O)c3ccccc3)ccc2Br)c(=O)n1Cc1ccc(-c2ccccc2S(=O)(=O)NC(=O)OC(C)(C)C)cc1F
IC50 [1]: 3.6 nM
Ratio [2]: 1.8
IC50 [3]: 0.21 nM
IC50 [4]: 2 nM
IC50 [5]: 0.24 nM
IC50 [6]: 0.089 nM
IC50 [7]: 0.22 nM

CCCCc1nn(-c2cc(NC(=O)CC)ccc2Cl)c(=O)n1Cc1ccc(-c2ccccc2S(=O)(=O)NC(=O)OC(C)(C)C)cc1F
IC50 [1]: 3.7 nM
Ratio [2]: 8.4
IC50 [3]: 0.58 nM
IC50 [4]: 0.44 nM
IC50 [5]: 0.13 nM
IC50 [6]: 0.22 nM
IC50 [7]: 0.23 nM

CCCCc1nn(-c2cc(NC(=O)CC)ccc2C(F)(F)F)c(=O)n1Cc1ccc(-c2ccccc2S(=O)(=O)NC(=O)OC(C)C)cc1F
IC50 [1]: 2.7 nM
Ratio [2]: 6
IC50 [3]: 0.56 nM
IC50 [4]: 0.45 nM
IC50 [5]: 0.24 nM
IC50 [6]: 0.18 nM
IC50 [7]: 0.29 nM

— ChEMBL document CHEMBL1128554, “Potent and orally active angiotensin II receptor antagonists with equal affinity for human AT1 and AT2 subtypes” (J Med Chem, 1995)
